Laboratory results published in ChEMBL document CHEMBL1131930, “Synthetic [5,5] trans-fused indane lactones as inhibitors of thrombin” (Bioorg Med Chem Lett, 1999).

What was measured:
Homo sapiens = species: Homo sapiens; assay: Activated partial thromboplastin time (APTT) 2x control using human plasma; NE=no significant effect at 100 uM; format: functional, cell-free
Procedure, shortened: (§1)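 Human plasma clotting; test compound added with a preincubation step before APTT measurement. The value is the compound concentration required to double the activated partial thromboplastin time. Lines with no significant effect were tested up to 100 µM.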

Prothrombin [1] = molecular target: T1, Prothrombin (Homo sapiens, UniProt P00734); assay: Inhibitory activity against human thrombin was determined
[2] = Activated partial thromboplastin time (APTT) 2x control using human plasma; format: functional; procedure, shortened: as §1
Prothrombin [3] = molecular target: T1, Prothrombin
[4] = Selectivity was determined
[5] = molecular target: Serine protease 1 (Homo sapiens) (UniProt P07477); assay: Inhibitory activity against protease trypsin was determined
Chain of Serine protease 1 (Homo sapiens) (P07477 whole entry): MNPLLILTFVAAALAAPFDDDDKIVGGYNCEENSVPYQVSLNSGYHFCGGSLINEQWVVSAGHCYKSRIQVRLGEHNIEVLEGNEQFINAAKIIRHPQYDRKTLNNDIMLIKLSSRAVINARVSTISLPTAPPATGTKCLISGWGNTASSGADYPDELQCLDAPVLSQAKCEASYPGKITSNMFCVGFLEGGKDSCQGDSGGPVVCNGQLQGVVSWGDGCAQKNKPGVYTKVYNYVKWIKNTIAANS

IC50 (Prothrombin [1]) [nM]	K obs / 1 (Prothrombin [3]) [µM⁻¹ s⁻¹]	Selectivity [4]	K obs / 1 [5] [µM⁻¹ s⁻¹]	SMILES	APTT (Homo sapiens)	APTT [2] [µM]
	0.033			N=C(N)CCCCC1C(=O)O[C@H]2Cc3cc(-c4ccc(O)cc4)ccc3[C@H]12 (some centres undefined)		27
	0.048	2.4	0.02	N=C(N)CCCCC1C(=O)O[C@H]2Cc3cc(-c4ccccc4)ccc3[C@H]12 (some centres undefined)		50
	3.8	35	0.11	N=C(N)CCCCC1C(=O)O[C@H]2Cc3ccc(-c4cccc(-c5ccccc5)c4)cc3[C@H]12 (some centres undefined)		85
	0.49			N=C(N)CCCCC1C(=O)O[C@H]2Cc3ccc(-c4ccccc4)cc3[C@H]12 (some centres undefined)		60
9	0.27			N=C(N)CCCCC1C(=O)O[C@H]2Cc3ccc(-c4ccc(O)cc4)cc3[C@H]12 (some centres undefined)		42
1600				CNC(=N)CCCC[C@H]1C(=O)O[C@H]2Cc3ccc(-c4ccc(O)cc4)cc3[C@@H]21		

Further lines, the molecule ahead of its results:

SMILES	IC50 (Prothrombin [1]) [nM]	K obs / 1 (Prothrombin [3]) [µM⁻¹ s⁻¹]	Selectivity [4]	K obs / 1 [5] [µM⁻¹ s⁻¹]	APTT (Homo sapiens)	APTT [2] [µM]
C/N=C(/N)CCCC[C@H]1C(=O)O[C@H]2Cc3ccc(-c4ccc(O)cc4)cc3[C@@H]21					No effect	
N=C(N)CCC[C@H]1C(=O)O[C@H]2Cc3ccccc3[C@@H]21	600					
CCN(CC)C(=O)c1cccc(-c2ccc3c(c2)C[C@@H]2OC(=O)C(CCCCC(=N)N)[C@@H]32)c1 (some centres undefined)		0.42	1.9	0.22		4
CCN(CC)C(=O)c1cccc(-c2ccc3c(c2)[C@@H]2C(CCCCC(=N)N)C(=O)O[C@H]2C3)c1 (some centres undefined)		11	55	0.2		40
COc1cccc(-c2ccc3c(c2)C[C@@H]2OC(=O)C(CCCCC(=N)N)[C@@H]32)c1 (some centres undefined)		0.096	2.7	0.036		25
N=C(N)CCCCC1C(=O)O[C@H]2Cc3cc(-c4cccc(-c5ccccc5)c4)ccc3[C@H]12 (some centres undefined)		0.16			No effect	
N=C(N)CCCCC1C(=O)O[C@H]2Cc3ccccc3[C@H]12 (some centres undefined)	77	0.0042				100
NC(N)=NCCC[C@H](NC(=O)[C@H]1CCCN1C(=O)[C@H](N)Cc1ccccc1)C(=O)CCl		16				
NC(N)=NCCC[C@H](NC(=O)[C@@H]1CCCN1C(=O)[C@H](N)Cc1ccccc1)C(=O)CCl						1.8
COc1cccc(-c2ccc3c(c2)C[C@@H]2OC(=O)C(C)(CCCCC(=N)N)[C@@H]32)c1 (some centres undefined)	1800				No effect	
